Assay results as given in ChEMBL document CHEMBL4680253, “Hybrids of MEK inhibitor and NO donor as multitarget antitumor drugs” (Eur J Med Chem, 2020).
Active and inactive are the calls of the source. The rule behind the calls is not given here.

Key:
MDA-MB-231 [1] = experiment: Induction of apoptosis in human MDA-MB-231 cells assessed as viable cells at 1 uM incubated for 24 hrs by AnnexinV-FITC and propidium iodide staining based flow cytometry (reference value: 90.962%); type: functional; details: read-out: Activity
L02 = experiment: Cytotoxicity against human HL7702 cells assessed as reduction in cell viability after 96 hrs by Celltiter-Glo assay; type: cell-based; details: L02, 96 h
Outline: (§1)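 Cells kept at 37 °C in humidified 5% CO2 with 10% FBS; Vero in DMEM, HL7702 in RPMI-1640. Compounds added to plated cells and incubated 96 h at 37 °C. Viability read by CellTiter-Glo reagent added directly to the wells. IC50 fitted from the readings.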

[2] = target: T1, Dual specificity mitogen-activated protein kinase kinase; MEK1/2 (Homo sapiens) (UniProt P36507+Q02750); experiment: Inhibition of MEK in human MDA-MB-231 cells assessed as reduction in MEK phosphorylation at 1 uM by Western blot analysis; type: cell-based; details: time 1-6 hrs, TDE = time-dependent effect
T1 sequence (P36507 whole entry, looked up): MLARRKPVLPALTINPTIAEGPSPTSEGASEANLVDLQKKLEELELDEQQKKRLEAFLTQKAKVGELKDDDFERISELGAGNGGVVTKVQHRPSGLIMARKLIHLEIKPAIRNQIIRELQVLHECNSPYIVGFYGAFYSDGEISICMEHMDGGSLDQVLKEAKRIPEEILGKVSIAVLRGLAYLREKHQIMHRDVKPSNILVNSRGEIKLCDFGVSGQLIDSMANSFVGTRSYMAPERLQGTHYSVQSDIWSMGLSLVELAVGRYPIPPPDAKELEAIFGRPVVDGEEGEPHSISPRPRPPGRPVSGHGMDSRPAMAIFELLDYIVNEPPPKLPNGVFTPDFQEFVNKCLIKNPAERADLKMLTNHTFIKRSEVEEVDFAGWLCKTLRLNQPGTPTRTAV
T1 sequence (Q02750 whole entry, looked up): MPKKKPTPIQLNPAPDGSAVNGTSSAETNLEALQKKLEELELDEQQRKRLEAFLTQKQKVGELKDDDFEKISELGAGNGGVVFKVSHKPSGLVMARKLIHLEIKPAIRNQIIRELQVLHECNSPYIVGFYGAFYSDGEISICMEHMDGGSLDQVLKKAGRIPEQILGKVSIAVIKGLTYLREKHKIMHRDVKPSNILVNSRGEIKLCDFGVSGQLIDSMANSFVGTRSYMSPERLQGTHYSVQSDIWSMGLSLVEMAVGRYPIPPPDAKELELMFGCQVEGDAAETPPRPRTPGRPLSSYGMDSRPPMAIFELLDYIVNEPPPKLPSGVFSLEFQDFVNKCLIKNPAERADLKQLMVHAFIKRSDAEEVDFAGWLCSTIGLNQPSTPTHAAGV
Outline: (§2)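 MDA-MB-231 in RPMI-1640 with 10% FBS. Dose series at 1, 3 and 10 µM for 2 h or 24 h; time course at 1 µM or 10 µM over several time points. RIPA lysates with protease/phosphatase inhibitors, equal protein on 4-20% SDS-PAGE, PVDF transfer, 5% milk block. Probed overnight at 4 °C for pMEK, MEK, pERK and ERK, then HRP secondary.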

MDA-MB-231 [3] = experiment: Induction of apoptosis in human MDA-MB-231 cells assessed as early apoptotic cells at 10 uM incubated for 24 hrs by AnnexinV-FITC and propidium iodide staining based flow cytometry (reference value: 4.4%); type: functional
MDA-MB-231 [4] = experiment: Induction of apoptosis in human MDA-MB-231 cells assessed as necrotic cells at 1 uM incubated for 24 hrs by AnnexinV-FITC and propidium iodide staining based flow cytometry (reference value: 1.084%); type: functional
[5] = target: T1, Dual specificity mitogen-activated protein kinase kinase; MEK1/2 (Homo sapiens); experiment: Inhibition of MEK in human MDA-MB-231 cells assessed as reduction in ERK phosphorylation at 1 uM incubated for <=1 hr by Western blot analysis; type: cell-based; details: time hrs <=1; outline: as §2
HCT-116 = experiment: Antiproliferative activity against human HCT116 cells harboring KRAS G13D mutant assessed as inhibition of cell viability after 96 hrs by Celltiter-Glo assay; type: functional, cell-based; details: HCT-116, 96 h
Vero = experiment: Cytotoxicity against African green monkey Vero cells assessed as reduction in cell viability after 96 hrs by Celltiter-Glo assay; type: cell-based; details: Chlorocebus sabaeus; outline: as §1
MDA-MB-231 [6] = experiment: Induction of apoptosis in human MDA-MB-231 cells assessed as necrotic cells at 10 uM incubated for 24 hrs by AnnexinV-FITC and propidium iodide staining based flow cytometry (reference value: 1.084%); type: functional
[7] = target: T1, Dual specificity mitogen-activated protein kinase kinase; MEK1/2 (Homo sapiens); experiment: Inhibition of MEK in human MDA-MB-231 cells assessed as reduction in ERK phosphorylation incubated for 2 hrs by Western blot analysis; type: cell-based; details: dose 0.1-10 µM
MDA-MB-231 [8] = experiment: Induction of apoptosis in human MDA-MB-231 cells assessed as late apoptotic cells at 10 uM incubated for 24 hrs by AnnexinV-FITC and propidium iodide staining based flow cytometry (reference value: 3.54%); type: functional
MDA-MB-231 [9] = experiment: Induction of apoptosis in human MDA-MB-231 cells assessed as early apoptotic cells at 1 uM incubated for 24 hrs by AnnexinV-FITC and propidium iodide staining based flow cytometry (reference value: 4.4%); type: functional
[10] = target: T1, Dual specificity mitogen-activated protein kinase kinase; MEK1/2 (Homo sapiens); experiment: Inhibition of MEK in human MDA-MB-231 cells assessed as reduction in MEK phosphorylation at 1 uM incubated for <=1 hr by Western blot analysis; type: cell-based; details: time hrs <=1; outline: as §2
[11] = target: T1, Dual specificity mitogen-activated protein kinase kinase; MEK1/2 (Homo sapiens); experiment: Inhibition of MEK in human MDA-MB-231 cells assessed as reduction in MEK phosphorylation at 1 to 10 uM incubated for 2 hrs by Western blot analysis; type: cell-based; details: dose 1-10 µM; outline: as §2
MDA-MB-231 [12] = experiment: Induction of apoptosis in human MDA-MB-231 cells assessed as viable cells at 10 uM incubated for 24 hrs by AnnexinV-FITC and propidium iodide staining based flow cytometry (reference value: 90.962%); type: functional; details: read-out: Activity
MDA-MB-231 [13] = experiment: Induction of apoptosis in human MDA-MB-231 cells assessed as late apoptotic cells at 1 uM incubated for 24 hrs by AnnexinV-FITC and propidium iodide staining based flow cytometry (reference value: 3.54%); type: functional
[14] = target: T1, Dual specificity mitogen-activated protein kinase kinase; MEK1/2 (Homo sapiens); experiment: Inhibition of MEK in human MDA-MB-231 cells assessed as reduction in ERK phosphorylation at 1 to 10 uM incubated for 2 hrs by Western blot analysis; type: cell-based; details: dose 1-10 µM; outline: as §2
A549 = experiment: Antiproliferative activity against human A549 cells harboring KRAS G12S mutant assessed as inhibition of cell viability after 96 hrs by Celltiter-Glo assay; type: functional, cell-based; details: A549, 96 h
[15] = Prodrug release in human HCT-116 cells assessed as increase in intracellular NO level at 100 uM measured after 2 hr by DAF-FM DA reagent based laser confocal scanning microscopy; details: hct-116, 2 h
[16] = target: T1, Dual specificity mitogen-activated protein kinase kinase; MEK1/2 (Homo sapiens); experiment: Inhibition of MEK in human MDA-MB-231 cells assessed as reduction in ERK phosphorylation at 1 uM by Western blot analysis; type: cell-based; details: time 1-6 hrs, TDE = time-dependent effect; outline: as §2
MDA-MB-231 [17] = experiment: Antiproliferative activity against human MDA-MB-231 cells harboring KRAS G13D/BRAF G464V mutant assessed as inhibition of cell viability after 96 hrs by Celltiter-Glo assay; type: functional, cell-based; details: MDA-MB-231, 96 h
[18] = target: T1, Dual specificity mitogen-activated protein kinase kinase; MEK1/2 (Homo sapiens); experiment: Inhibition of MEK in human MDA-MB-231 cells assessed as reduction in MEK phosphorylation incubated for 2 hrs by Western blot analysis; type: cell-based; details: dose 0.1-10 µM
[19] = target: T1, Dual specificity mitogen-activated protein kinase kinase; MEK1/2 (Homo sapiens); experiment: Inhibition of MEK in human A549 cells assessed as reduction in MEK phosphorylation incubated for 2 hrs by Western blot analysis; type: cell-based; details: dose 1-10 µM
Outline: (§3)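 A549 cells in RPMI-1640 with 10% FBS, treated 2 h. Cells lysed in RIPA with protease/phosphatase inhibitors on ice for 20 min. Equal protein run on 4-20% SDS-PAGE and blotted to PVDF. Membranes blocked in 5% milk, then probed overnight at 4 °C with rabbit mAbs to pMEK, MEK, pERK and ERK, followed by HRP secondary. GAPDH used as loading control.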

[20] = target: T1, Dual specificity mitogen-activated protein kinase kinase; MEK1/2 (Homo sapiens); experiment: Inhibition of MEK in human A549 cells assessed as reduction in ERK phosphorylation at 1 uM incubated for 2 hrs by Western blot analysis; type: cell-based; outline: as §3
[21] = target: T1, Dual specificity mitogen-activated protein kinase kinase; MEK1/2 (Homo sapiens); experiment: Inhibition of MEK in human MDA-MB-231 cells assessed as reduction in ERK phosphorylation at 10 uM incubated for 2 hrs by Western blot analysis; type: cell-based; outline: as §2
[22] = target: T1, Dual specificity mitogen-activated protein kinase kinase; MEK1/2 (Homo sapiens); experiment: Inhibition of MEK in human MDA-MB-231 cells assessed as reduction in MEK phosphorylation at 1 to 10 uM incubated for 24 hrs by Western blot analysis; type: cell-based; details: dose 1-10 µM; outline: as §2
[23] = target: T1, Dual specificity mitogen-activated protein kinase kinase; MEK1/2 (Homo sapiens); experiment: Inhibition of MEK in human A549 cells assessed as reduction in MEK phosphorylation by Western blot analysis; type: cell-based; details: TDE = time-dependent effect; outline: as §3
[24] = target: T1, Dual specificity mitogen-activated protein kinase kinase; MEK1/2 (Homo sapiens); experiment: Inhibition of MEK in human MDA-MB-231 cells assessed as reduction in ERK phosphorylation at 10 uM incubated for 4 hrs by Western blot analysis; type: cell-based; outline: as §2
[25] = target: T1, Dual specificity mitogen-activated protein kinase kinase; MEK1/2 (Homo sapiens); experiment: Inhibition of MEK in human A549 cells assessed as reduction in MEK phosphorylation at 10 uM incubated for 2 hrs by Western blot analysis; type: cell-based; outline: as §3
[26] = target: T1, Dual specificity mitogen-activated protein kinase kinase; MEK1/2 (Homo sapiens); experiment: Inhibition of MEK in human A549 cells assessed as reduction in ERK phosphorylation incubated for 2 hrs by Western blot analysis; type: cell-based; details: dose 1-10 µM; outline: as §3
[27] = target: T1, Dual specificity mitogen-activated protein kinase kinase; MEK1/2 (Homo sapiens); experiment: Inhibition of MEK in human MDA-MB-231 cells assessed as reduction in MEK phosphorylation at 10 uM incubated for 4 hrs by Western blot analysis; type: cell-based; outline: as §2
[28] = Antiproliferative activity against human A375 cells harboring BRAF V600E mutant assessed as inhibition of cell viability after 96 hrs by Celltiter-Glo assay; type: functional, cell-based, A375/R; details: A-375, 96 h
[29] = target: T1, Dual specificity mitogen-activated protein kinase kinase; MEK1/2 (Homo sapiens); experiment: Inhibition of MEK in human MDA-MB-231 cells assessed as reduction in ERK phosphorylation at 1 to 10 uM incubated for 24 hrs by Western blot analysis; type: cell-based; details: dose 1-10 µM; outline: as §2
[30] = target: T1, Dual specificity mitogen-activated protein kinase kinase; MEK1/2 (Homo sapiens); experiment: Inhibition of MEK in human A549 cells assessed as reduction in ERK phosphorylation by Western blot analysis; type: cell-based; details: TDE = time-dependent effect; outline: as §3
HL-60 = experiment: Antiproliferative activity against human HL60 cells harboring NRAS […] mutant assessed as inhibition of cell viability after 96 hrs by Celltiter-Glo assay; type: functional, cell-based; details: HL-60, 96 h
[31] = target: T1, Dual specificity mitogen-activated protein kinase kinase; MEK1/2 (Homo sapiens); experiment: Inhibition of MEK in human MDA-MB-231 cells assessed as reduction in MEK phosphorylation at 10 uM incubated for 2 hrs by Western blot analysis; type: cell-based; outline: as §2

Compound	viability at 1 µM (MDA-MB-231 [1]) [%]	IC50 (L02) [nM]	Activity (MDA-MB-231 [3]) [%]	Activity (MDA-MB-231 [4]) [%]	IC50 (HCT-116) [nM]	IC50 (Vero) [nM]	Activity (MDA-MB-231 [6]) [%]	Activity (MDA-MB-231 [8]) [%]	Activity (MDA-MB-231 [9]) [%]	inhibition [11]	viability at 10 µM (MDA-MB-231 [12]) [%]	Activity (MDA-MB-231 [13]) [%]	inhibition [14]	IC50 (A549) [nM]	Drug metabolism [15]	IC50 (MDA-MB-231 [17]) [nM]	inhibition [20]	inhibition [25]	IC50 [28] [nM]	IC50 (HL-60) [nM]	further results
CNS(=O)(=O)Nc1cccc(Cc2c(C)c3ccc(OCCCOc4no[n+]([O-])c4S(=O)(=O)c4ccccc4)cc3oc2=O)c1F	61.2	5620	24.7	8.443	640	21100	14.729	6.87	22.6	Active	53.7	7.65	Active	1350	Metabolite_Detected	34	–	–	–	–	inhibition [2]: Tde; inhibition [5]: Active; inhibition [7]: Dose-dependent effect; inhibition [10]: Active; inhibition [16]: Tde; inhibition [18]: Dose-dependent effect
CNS(=O)(=O)Nc1cccc(Cc2c(C)c3ccc(OCCOc4no[n+]([O-])c4S(=O)(=O)c4ccccc4)cc3oc2=O)c1F	68	2780	22.9	3.613	670	4340	14.737	5.11	20.2	–	57.2	8.15	–	1100	Metabolite_Detected	93	Active	Active	330	530	inhibition [19]: Dose-dependent effect; inhibition [21]: Active; inhibition [22]: Active; inhibition [23]: Tde; inhibition [24]: 100%; inhibition [26]: Dose-dependent effect; inhibition [27]: 100%; inhibition [29]: Active; inhibition [30]: Tde; inhibition [31]: Active
CNS(=O)(=O)Nc1nccc(Cc2c(C)c3ccc(Oc4ncccn4)cc3oc2=O)c1F [AVUTOMETINIB]	88.8	17300	7.32	0.87	53	> 50000	0.57	2.37	8.45	Active	89.7	1.92	Active	1240	Metabolite_Notdetected	170	Active	Active	17	6	–
